In ChEMBL document CHEMBL1154284, “Antioxidant effects of xanthohumol and functional impact on hepatic ischemia-reperfusion injury” (J Nat Prod, 2009):
Active and inactive are the calls of the source. No cut-off for these calls is given here.

Assays:
[1] = Antioxidant activity assessed as superoxide radical anion scavenging activity after 100 secs by xanthine/xanthine oxidase method; type: functional
Outline: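 Cell-free chemiluminescence: 1 mM xanthine with test solution (5–80 μM), reaction started by injecting 1 mM luminol and 0.5 U/mL xanthine oxidase (stock concentrations). Light read for 100 s at 37 °C; output as RLU or area under the curve, relative to solvent control (100%); n = 9.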

[2] = system: HEK293; test: Antioxidant activity in human HEK293 cells loaded with dihyfrofluresceindiacetate at 40 uM; type: functional
Outline: (§1)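 HEK 293 cells grown to 85–90% confluency, pretreated 2 h with compound (40 μM) or NAC (1 mM); 20 μM dihydrofluorescein diacetate loaded during final 30 min at 37 °C in dark; washed, then 1 mM H2O2 for 20 min. Fluorescence ex 485/em 535 nm versus corresponding controls; mean ± SEM, n = 4.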

[3] = system: HEK293; test: Cytotoxicity against human HEK293 cells upto 10 to 300 uM after 3 hrs by MTT assay; type: cell-based; details: hek293, 3 h
Outline: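 HEK 293 cells near 85–90% confluency exposed 3 h to 10–300 μM; MTT added, 1 h at 37 °C; formazan dissolved in DMSO and absorbance read at 550 nm.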

[4] = system: Liver; test: Inhibition of ischemic and reperfusion-induced of GSH activity in Sprague-Dawley rat hepatic tissue at 26.6 mM before ischemic period by DTNB reduction assay; type: functional, tissue-based; details: 2.26 mM, in the assay text read “2.26 mM” for “26.6 mM”
Outline: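 Total glutathione in liver homogenate from perfused rat livers after cold ischemia/reperfusion, measured colorimetrically via DTNB reduction at 405 nm; normalized to Bradford protein; percent of untreated controls.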

[5] = system: Liver; test: Inhibition of ischemic and reperfusion-induced SOD activity in Sprague-Dawley rat hepatic tissue at 26.6 mM before ischemic period by pyragallol method; type: functional, tissue-based; details: 2.26 mM, in the assay text read “2.26 mM” for “26.6 mM”
Outline: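 Perfused rat livers (portal-vein pretreatment before 6 h cold ischemia, 150 min reperfusion). Tissue SOD activity by pyrogallol autoxidation method (one unit inhibits autoxidation 50%), normalized to Bradford protein, expressed as percent of untreated controls; mean ± SEM, n = 3.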

[6] = system: Liver; test: Inhibition of ischemic and reperfusion-induced oxidative stress in Sprague-Dawley rat hepatic tissue at 26.6 mM before ischemic period assessed as decrease in 8-isoprostane level; type: functional, tissue-based; details: 2.26 mM, in the assay text read “2.26 mM” for “26.6 mM”
Outline: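 Liver homogenates from perfused rat livers after cold ischemia/reperfusion; 8-isoprostane by competitive EIA with acetylcholinesterase conjugate, absorbance 412 nm; percent of untreated controls.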

[7] = Inhibition of TNF-alpha-induced NF-kappaB activation expressed in human HEK293 cells preincubated for 2 hrs before TNFalpha challenge by leuciferase reporter gene assay; type: cell-based
Outline: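 HEK 293 cells transiently transfected (Ca2+-phosphate) with NF-κB-driven firefly luciferase plasmid, replated 1×10^5 cells/well, grown 16 h; preincubated 2 h with 5–60 μM, then 1 ng/mL TNF-α for 6 h; PDTC 50 μM positive control. Lysate luciferase read; solvent-treated = 100%; mean ± SEM, n = 3.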

[8] = biological target: RAC-alpha serine/threonine-protein kinase (Rattus norvegicus) (UniProt P47196); test: Inhibition of AKt phosphorylation in Sprague-Dawley rat ischemic reperfusion treated hepatic tissue at 2.26 mM before ischemic period by Western blot analysis
Outline: (§2)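 Rat livers given 2.26 mM or solvent via portal vein before 6 h cold ischemia and 150 min reperfusion. Western blot with antibodies to Bcl-xl or phospho-Akt (Ser-473, Thr-308), overnight at 4 °C, HRP secondary; β-actin loading control; densitometry; untreated livers as control; n = 3.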

[9] = biological target: Bcl-2-like protein 1 (Rattus norvegicus) (UniProt P53563); test: Reduction of Bcl-xl level in Sprague-Dawley rat ischemic-reperfused hepatic tissue at 2.26 mM treated before ischemic period by Western blot analysis; type: functional; outline: as §2
[10] = biological target: T1, Caspase-3 (Rattus norvegicus) (UniProt P55213); test: Induction of caspase 3 in Sprague-Dawley rat ischemic-reperfused hepatic tissue assessed as generation of free fluorescent 7-amino-4-trifluoro-methylcoumarin at 2.26 mM treated before ischemic period
T1 sequence (whole entry): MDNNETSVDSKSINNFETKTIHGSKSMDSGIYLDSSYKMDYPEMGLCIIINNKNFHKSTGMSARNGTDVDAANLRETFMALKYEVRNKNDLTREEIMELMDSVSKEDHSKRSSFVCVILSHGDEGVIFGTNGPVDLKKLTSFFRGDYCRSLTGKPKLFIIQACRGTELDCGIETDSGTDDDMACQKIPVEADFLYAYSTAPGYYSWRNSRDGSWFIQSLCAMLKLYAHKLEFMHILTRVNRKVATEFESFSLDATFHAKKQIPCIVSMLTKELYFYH
Outline: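 Isolated perfused rat livers (2.26 mM or solvent into portal vein, 6 h 4 °C cold ischemia, 150 min reperfusion). Tissue extracts incubated with Ac-DEVD-AFC; AFC fluorescence ex 385/em 505 nm; untreated livers set as 1; mean ± SEM, n = 3.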

[11] = system: Liver; test: Effect on ischemic and reperfusion-induced injury in Sprague-Dawley rat hepatic tissue at 2.26 mM before ischemic period assessed as ALT level; type: functional, tissue-based; details: Sprague-Dawely
Outline: (§3)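 Male Sprague–Dawley rats (200–240 g) livers perfused with Krebs–Henseleit buffer pH 7.4, 37 °C; 2.26 mM compound or solvent injected via portal vein before 6 h cold ischemia at 4 °C; reperfused 150 min at 37 °C. Perfusate ALT, AST, LDH measured over time on clinical analyzer at 37 °C; mean ± SEM, n = 3.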

[12] = system: Liver; test: Effect on ischemic and reperfusion-induced injury in Sprague-Dawley rat hepatic tissue at 2.26 mM before ischemic period assessed as AST level; type: functional, tissue-based; details: Sprague-Dawely; outline: as §3
[13] = system: Liver; test: Effect on ischemic and reperfusion-induced injury in Sprague-Dawley rat hepatic tissue at 2.26 mM before ischemic period assessed as LDH level; type: functional, tissue-based; details: Sprague-Dawely; outline: as §3
[14] = system: HEK293; test: Antioxidant activity in human HEK293 cells loaded with dihyfrofluresceindiacetate at 1 mM; type: functional; outline: as §1
[15] = organism: Rattus norvegicus; test: Inhibition of ischemia-reperfusion-induced NF-kappaB binding activity in Sprague-Dawley rat liver at 2.26 mM treated prior to ischemic reperfusion by EMSA

RAC-alpha serine/threonine-protein kinase (Rattus norvegicus), sequence (P47196 whole entry, the tested form may be a part): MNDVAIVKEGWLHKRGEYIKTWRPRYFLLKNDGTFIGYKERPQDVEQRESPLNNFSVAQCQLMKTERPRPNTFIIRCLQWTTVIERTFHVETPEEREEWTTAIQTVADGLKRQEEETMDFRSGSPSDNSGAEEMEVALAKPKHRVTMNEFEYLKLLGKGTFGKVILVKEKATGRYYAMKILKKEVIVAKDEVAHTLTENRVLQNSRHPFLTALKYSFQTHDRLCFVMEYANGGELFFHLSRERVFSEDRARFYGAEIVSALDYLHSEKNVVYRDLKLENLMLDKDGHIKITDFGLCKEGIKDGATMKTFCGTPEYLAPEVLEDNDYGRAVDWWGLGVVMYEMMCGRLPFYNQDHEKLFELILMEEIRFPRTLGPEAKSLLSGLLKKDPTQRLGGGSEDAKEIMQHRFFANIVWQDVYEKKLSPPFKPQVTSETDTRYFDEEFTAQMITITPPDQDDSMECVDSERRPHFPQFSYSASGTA
Bcl-2-like protein 1 (Rattus norvegicus), sequence (P53563 whole entry, the tested form may be a part): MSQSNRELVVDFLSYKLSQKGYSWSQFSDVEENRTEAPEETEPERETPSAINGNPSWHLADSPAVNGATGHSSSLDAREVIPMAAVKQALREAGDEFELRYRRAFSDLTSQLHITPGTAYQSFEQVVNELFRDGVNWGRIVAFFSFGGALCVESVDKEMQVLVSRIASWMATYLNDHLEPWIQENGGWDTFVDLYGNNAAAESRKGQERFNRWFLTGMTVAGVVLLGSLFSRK

IC50 [1]: 15 µM
IC50 [7]: 35 µM
inhibition [8]: Active
Activity [9]: Active
Activity [10]: Active
inhibition [15]: Active
SMILES: COc1cc(O)c(CC=C(C)C)c(O)c1C(=O)/C=C/c1ccc(O)cc1 [XANTHOHUMOL]
Activity [2]: 71.9%
Activity [3]: Non-toxic
inhibition [4]: Active
inhibition [5]: Active
inhibition [6]: Active
Activity [11]: inactive
Activity [12]: inactive
Activity [13]: inactive
Activity [14]: 46.2%
